Assay results collected from several papers.
Lines come from different studies, so protocols differ.
Target: Mitogen-activated protein kinase kinase kinase kinase 1 (MAP4K1, Homo sapiens, UniProt Q92918)

| SMILES | test | setting | endpoint | result |
| --- | --- | --- | --- | --- |
| Cc1ccc(C(=O)NCc2ccsc2)cc1C#Cc1cn(C(C)C)c2ncnc(N)c12 | enzyme activity, inhibitor | 1 µM | activity vs control | 85% |
| CC(C)(O)[C@H]1CC[C@H](Nc2ccc3ncc(-c4cccc(C(F)(F)F)c4)n3n2)CC1 | enzyme activity, inhibitor | 1 µM | remaining activity | 79.6% |
| Cc1ccc(C(=O)Nc2ccc(CN3CCN(C)CC3)c(C(F)(F)F)c2)cc1C#Cc1cnc2cccnn12 | enzyme activity, inhibitor | 23.5 nM | remaining activity | 8.5% |
| CC/C(=N\NC(=O)NCc1cccc(O)c1)c1ccc(O)c(C)c1O | enzyme activity, inhibitor | 0.1 µM | inhibition | 17.1% |
| COc1cc(Cl)c(C(=O)N[C@@H](CN[C@H]2CC[C@@H](N)CC2)Cc2ccc(C#N)cc2)cc1-c1ccc(CN[C@H](C)c2ccc(C)cc2)o1 | enzyme activity, inhibitor | 1 µM | remaining activity | 96% |
| Cc1sc(C(=O)NC2COC2)cc1-n1cc(NC(=O)Nc2c(F)cccc2Cl)cn1 | enzyme activity, inhibitor | 10 µM | remaining activity | 99.2% |
| CN1CC(Oc2cnc(C#N)cc2-c2ccn3nc(NC(=O)C4CC4)cc3c2)C1 | enzyme activity, inhibitor | 1 µM | inhibition | 4% |
| CCS(=O)(=O)c1cc2cc(C[C@](O)(CC(C)(C)c3ccc(F)cc3C(N)=O)C(F)(F)F)[nH]c2cn1 | cell-free assay, competition with immobilised ligand | 1 µM | remaining binding | 100% |
| O=C(Nc1cnn(-c2csc(C(=O)NC3COC3)c2)c1)Nc1ccccc1Cl | enzyme activity, inhibitor | 5 µM | remaining activity | 132% |
| CC(=O)N1CCC(c2ccc(C(=O)NC(=N)N)cc2C(F)(F)F)CC1 | cell-free assay, competition with immobilised ligand | 1 µM | remaining binding | 100% |
| Nc1ncnc2occ(-c3ccc(NC(=O)Nc4cc(C(F)(F)F)ccc4F)cc3)c12 | cell-free assay, inhibitor | 20 µM | remaining signal | 0.7% |
| COc1cc2nccc(Oc3ccc(NC(=O)c4c5n(n(-c6ccc(F)cc6)c4=O)CCCC5)cc3)c2cc1OC | enzyme activity, inhibitor | 0.1 µM | inhibition | 11% |
